From ChEMBL document CHEMBL1671644, “Inhibition of human immunodeficiency virus type 1 infection by the candidate microbicide dapivirine, a nonnucleoside reverse transcriptase inhibitor” (Antimicrob Agents Chemother, 2009)
Activity calls are given as the source filed them. The calls are words filed in the database; no cut-off is given here.

Key:
[1] = tested on: Human immunodeficiency virus 1; assay: Antiviral activity against HIV-1 subtype O V029524 harboring NNRTI A98G, V179E and Y181C mutant infected in human MT4 cells assessed as inhibition of viral replication relative to HIV-1 3B; assay type: functional
In short: (§1)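 MT-4 cells (3 x 10^4/well) infected with site-directed mutants or recombinant clinical isolates (200 TCID50/well) with drug, cultured 3 to 5 days. Viability read by MTT colorimetric antivirogram assay. IC50 by nonlinear regression; fold change = IC50 for the test isolate / IC50 for wild-type HIV-1 IIIB tested in parallel (mean or median).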

[2] = tested on: Human immunodeficiency virus 1; assay: Antiviral activity against HIV-1 Bal infected in 1 hr compound pretreated human ectocervical explant tissue assessed as inhibition of viral replication at 0.1 nM by RT-PCR; assay type: functional, organism-based
In short: (§2)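 Ectocervical explants were pretreated with drug for 1 h, then exposed to HIV-1BaL (two 50% tissue infectious doses, about 10^4 TCID50 on PM-1) for 2 h at 37°C with drug present. Explants were washed and cultured overnight, then cultured separately for 10 days. Tissue was proteinase K-digested and proviral LTR DNA measured by multiplex qPCR against β-actin (10 copies/10^5 cells sensitivity). Two donors, triplicate.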

[3] = tested on: Human immunodeficiency virus 1; assay: Antiviral activity against HIV-1 subtype C V022831 infected in human MT4 cells assessed as inhibition of viral replication relative to HIV-1 3B; assay type: functional; in short: as §1
[4] = tested on: Human immunodeficiency virus 1; assay: Antiviral activity against HIV-1 subtype CRF02_AG V022826 infected in human MT4 cells assessed as inhibition of viral replication relative to HIV-1 3B; assay type: functional; in short: as §1
[5] = tested on: Human immunodeficiency virus 1; assay: Antiviral activity against HIV-1 SM051 harboring NNTRI 100I and 103N mutant infected in human MT4 cells assessed as inhibition of viral replication relative to HIV-1 3B; assay type: functional; in short: as §1
[6] = tested on: Human immunodeficiency virus 1; assay: Antiviral activity against HIV-1 SM026 harboring NNTRI 103N and 181C mutant infected in human MT4 cells assessed as inhibition of viral replication relative to HIV-1 3B; assay type: functional; in short: as §1
[7] = tested on: Human immunodeficiency virus 1; assay: Antiviral activity against HIV-1 Bal infected in human TZM-bl cells after 24 hrs by luciferase reporter gene assay in presence of 12.5% whole semen; assay type: functional, organism-based; details: Human immunodeficiency virus 1, Bal
In short: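 HIV-1 BaL (200 TCID50/ml) pretreated with whole semen (12.5% final), then added to overnight-cultured TZM-bl cells (5 x 10^4/well) pretreated 1 h with drug. After 24 h, cells lysed and luciferase read. IC50 versus drug-free control by nonlinear regression; effect of semen tested by ANOVA with Bonferroni and t tests.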

[8] = tested on: Human immunodeficiency virus 1; assay: Antiviral activity against HIV-1 Bal infected in 2 hrs 100 nM compound pretreated human ectocervical explant tissue assessed as prolonged inhibition of viral infection post compound removal; assay type: functional
In short: (§3)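 Ectocervical explants were exposed to drug (0.01–10 µM) for 2 or 24 h at 37°C and washed. They received HIV-1BaL (2 h) on day 0, 2, 4 or 6 after drug removal, with no drug present. Read-outs at 10 days post-exposure: explant p24 ELISA, tissue proviral DNA by qPCR, and p24 in migratory cell–PM-1 cocultures. Three donors (2 h) or two donors (24 h), triplicate.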

[9] = tested on: Human immunodeficiency virus 1; assay: Antiviral activity against HIV-1 Bal infected in human PM1 cells assessed as inhibition of transmission of virus to premissive T cells at 100 nM
[10] = tested on: Human immunodeficiency virus 1; assay: Antiviral activity against HIV-1 SM002 harboring NNTRI 181C mutant infected in human MT4 cells assessed as inhibition of viral replication relative to HIV-1 3B; assay type: functional; in short: as §1
[11] = tested on: Human immunodeficiency virus 1; assay: Antiviral activity against HIV-1 Bal infected in 2 hrs 10000 nM compound pretreated human ectocervical explant tissue assessed as prolonged inhibition of viral infection post compound removal measured after 4 days post compound removal; assay type: functional; in short: as §3
[12] = tested on: Human immunodeficiency virus 1; assay: Antiviral activity against HIV-1 Bal infected in human TZM-bl cells after 24 hrs by luciferase reporter assay; details: Human immunodeficiency virus 1, Bal
[13] = Toxicity against human Ectocervical tissue explants at 0.0001 to 100 uM after 24 hrs by MTT assay
In short: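 Uninfected ectocervical explants were exposed to drug for 2 or 24 h. Viability was measured by MTT reduction per milligram of tissue relative to unexposed explants, either immediately or after overnight culture. Three or four donors, triplicate.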

[14] = Selectivity index, ratio of CC50 for human monocyte derived macrophages to IC50 for HIV-1 Bal; assay type: functional
In short: (§4)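 Selectivity index is CC50/IC50, using values determined in the same time period. CC50 was measured by MTT for TZM-bl and PM-1 cells and by trypan blue exclusion after 14 days for macrophages. Both were fitted by nonlinear regression.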

[15] = tested on: Human immunodeficiency virus 1; assay: Antiviral activity against HIV-1 Bal infected in human cervical tissue explants assessed as inhibition of dissemination of virus via migratory cells after 2 hrs in presence of 12.5% cervical mucus; assay type: functional, organism-based
In short: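 Cervical explants were exposed to HIV-1BaL plus drug for 2 h in cervical mucus simulant or whole semen (final 12.5%), then washed. Migratory cells were cocultured with PM-1 indicator cells and infection read as p24 in coculture supernatant.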

[16] = tested on: Human immunodeficiency virus 1; assay: Antiviral activity against HIV-1 subtype H V029523 harboring NNRTI K101Q and V179I mutant infected in human MT4 cells assessed as inhibition of viral replication relative to HIV-1 3B; assay type: functional; in short: as §1
[17] = Selectivity index, ratio of CC50 for human PM1 cells to IC50 for HIV-1 Bal; assay type: functional; in short: as §4
[18] = tested on: Human immunodeficiency virus 1; assay: Antiviral activity against HIV-1 Bal infected in human TZM-bl cells after 24 hrs by luciferase reporter gene assay in presence of 12.5% cervical mucus; assay type: functional, organism-based; details: Human immunodeficiency virus 1, Bal
In short: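 TZM-bl cells (5 x 10^4/well), cultured overnight, pretreated first with cervical mucus simulant (12.5% final) and then drug (1 h), then infected with HIV-1 BaL (200 TCID50/ml). After 24 h, cells lysed and luciferase read. IC50 versus drug-free control by nonlinear regression; effect of mucus tested by ANOVA with Bonferroni and t tests.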

[19] = tested on: Human immunodeficiency virus 1; assay: Antiviral activity against HIV-1 subtype D V022832 infected in human MT4 cells assessed as inhibition of viral replication relative to HIV-1 3B; assay type: functional; in short: as §1
[20] = tested on: Human immunodeficiency virus 1; assay: Antiviral activity against HIV-1 Bal infected in 1 hr compound pretreated human ectocervical explant tissue assessed as inhibition of viral replication by RT-PCR; assay type: functional, organism-based; in short: as §2
[21] = tested on: Human immunodeficiency virus 1; assay: Antiviral activity against HIV-1 Bal infected in 24 hrs 100 to 1000 nM compound pretreated human ectocervical explant tissue assessed as prolonged inhibition of viral infection post compound removal measured after 4 days post compound removal; assay type: functional; in short: as §3
[22] = tested on: Human immunodeficiency virus 1; assay: Antiviral activity against HIV-1 SM034 harboring NNTRI 188L mutant infected in human MT4 cells assessed as inhibition of viral replication relative to HIV-1 3B; assay type: functional; in short: as §1
[23] = Selectivity index, ratio of CC50 for human TZM-bl cells to IC50 for HIV-1 3B; assay type: functional; in short: as §4

With `Cc1cc(C)c(Nc2ccnc(Nc3ccc(C#N)cc3)n2)c(C)c1` [DAPIVIRINE] the “Ratio IC50” value [1] was 150, the inhibition [2] was “Active” and the “Ratio IC50” value [3] was 0.8. The “Ratio IC50” value [4] was 1, the “Ratio IC50” value [5] was 2389 and the “Ratio IC50” value [6] was 63. For the same compound, the IC50 [7] was 1.75 nM, the IC90 [7] was 16.7 nM and the “inhibition (INH)” value [8] was 90%. For the same compound, the inhibition [9] was “Active”, the “Ratio IC50” value [10] was 8 and the “inhibition (INH)” value [11] was 90%. For the same compound, the IC50 [12] was 2.2 nM, the Activity [13] was “Non-toxic” and the “Selectivity Index” value [14] was 8333. The inhibition [15] was “Active”, the “Ratio IC50” value [16] was 1.4 and the “Selectivity Index” value [17] was 1833. For the same compound, the IC50 [18] was 8.32 nM, the IC90 [18] was 41.6 nM and the “Ratio IC50” value [19] was 0.7. The Activity [20] was “Dose-dependent effect”, the IC50 ([20]; Human immunodeficiency virus 1, Bal) was 0.2 nM and the “inhibition (INH)” value [21] was 90%. The “Ratio IC50” value [22] was 47 and the “Selectivity Index” value [23] was 20400.
